# Measured values from different studies.
# Each line is one published result; the experiments were not run side by side.
# Target: Beta-2 adrenergic receptor (ADRB2, Homo sapiens, UniProt P07550)
Structure (SMILES),assay,setting,quantity,result
COc1ccc(S(=O)(=O)N2CCCCC2)cc1C,"ligand displacement, radioligand",10 µM,inhibition,< 30%
Clc1ccc2c(C3CCN(CCc4c[nH]c5ccccc45)CC3)c[nH]c2c1,"ligand displacement, radioligand",10 µM,inhibition,91%
CN(CCN1CCC(OC(=O)Nc2ccccc2-c2ccccc2)CC1)C(=O)c1ccc(CN2CCC(C(N)=O)CC2)cc1,"ligand displacement, radioligand",1 µM,inhibition,-1%
CC(C)N1CCC[C@H]1CNC(=O)c1cn(C2CCCC2)c(=O)c2c1c1ccccc1n2C,"ligand displacement, radioligand",10 µM,inhibition,-8%
CC(Cc1ccc2c(c1)OCO2)NCC(O)c1ccc(O)c(O)c1 (centres unmarked),"β-arrestin recruitment, agonist",,Emax,131%
c1ccc(C(NCCNC(c2ccccc2)c2ccccc2)c2ccccc2)cc1,cell-free assay,10 µM,inhibition,1%
CCN(CC)CCCC[C@H](NC(=O)[C@H](CC(C)C)NC(=O)[C@H](C)NC(=O)[C@H](Cc1ccccc1)NC(=O)c1ccc(C(C)(C)C)cc1)C(=O)N[C@@H](CO)C(=O)OC,"ligand displacement, radioligand",10 µM,remaining binding,101%
CC(C)Cn1cnc2c(N)nc3ccccc3c21,"ligand displacement, radioligand",10 µM,inhibition,18%
Nc1ncc(-c2nc(N3CCOCC3)nc(N3CCOCC3)n2)c(C(F)F)n1,"cell-free assay, radioligand",10 µM,remaining signal,98%
COCc1c(-c2cc3cc(C)cc(OC)c3s2)c2c(N)ncnn2c1CN1CCNC(=O)C1,"ligand displacement, radioligand",10 µM,inhibition,14%
Cc1c(N2CCNCC2)nc2ccc(Br)cc2c1C(=O)NC[C@H](CCC(=O)O)c1ccccc1Cl,ligand displacement,10 µM,inhibition,18.4%
O=C(Nc1cccnn1)N1CCN([C@@H]2CCOc3cc(C(F)(F)F)ccc32)CC1,cell-free assay,20 µM,inhibition,10%
Cn1cncc1[C@@](O)(COc1ccc(C#N)cc1-c1ccc(OC(F)(F)F)cc1)c1ccc(C#N)cc1,ligand displacement,10 µM,inhibition,23.1%
O=C(NC[C@H](O)CO)[C@@H]1C[C@H](c2ccccc2)CCN1 (mixture of isomers),"ligand displacement, radioligand",10 µM,inhibition,-15.9%
